Here are results for 9 molecules from ChEMBL document CHEMBL1122226, “6-Aryl-4,5-dihydro-3(2H)-pyridazinones. A new class of compounds with platelet aggregation inhibiting and hypotensive activities” (J Med Chem, 1983).

Test [1] is filed under the species Homo sapiens. The experiment in a line: In vitro inhibition of ADP-induced human platelet aggregation. Type of test: functional. The conditions noted are these: Homo sapiens; read-out: EC50. In a few lines: (§1)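 Human venous blood citrated with 10% v/v sodium citrate (3.8%); platelet-rich plasma spun at 300g, 10 min, 4 °C, used within 2 h. Compound in Me2SO (1% final) preincubated 10 min at room temperature; aggregation triggered by collagen 0.02 mg/mL final or ADP 0.85 μg/mL final; maximum rate read in Born aggregometer. EC50 from log dose–effect regression with 95% confidence limits.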

Test [2] is filed under the species Homo sapiens. The test can be described thus: Relative activity (compared to acetylsalicylic acid) for in vitro inhibition of collagen-induced human platelet aggregation. Format: functional.
For test [3], the system named is Rattus norvegicus. The test can be described thus: In vitro hypotensive activity in anesthetized rats after intraperitoneal administration. Format: functional. The conditions noted are these: ip, in the assay text read “In vivo” for “In vitro”. The gist of the method:
(§2)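 Male Sprague-Dawley rats, 230-280 g, urethane-anesthetized (ip); carotid arterial pressure recorded continuously by pressure transducer. Compounds given ip at 2 mL/kg. ED20, dose lowering mean carotid pressure by 20%, from log dose–effect regression; dihydralazine as reference.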

In test [4] the test system is Rattus norvegicus. The experiment in a line: Ex vivo inhibition of collagen-induced rat platelet aggregation after peroral administration. Type of test: functional. The conditions noted are these: po. In a few lines: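 Male Sprague-Dawley rats, 200-250 g, dosed orally, three rats per dose. Blood drawn by heart puncture under ether 1 h post-dose; platelet-rich plasma prepared by centrifugation; aggregation induced with collagen 0.02 mg/mL final, maximum rate read in Born aggregometer.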

Test [5] can be described thus: In vitro inhibition of collagen induced aggregation of human plateles and the ratio of ED33 to EC50 was reported. Type of test: functional. The gist of the method: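 Ratio of oral ED33 (male Sprague-Dawley rats, 3 per dose, blood taken 1 h post-dose, collagen-triggered aggregation) to in vitro EC50 (human citrated platelet-rich plasma, 10 min room-temperature preincubation in 1% Me2SO, collagen 0.02 mg/mL final, regression-derived).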

Test [6] concerns Rattus norvegicus. The test can be described thus: Activity relative to dihydralazine for in vitro hypotensive activity in anesthetized rats. The settings on record: in the assay text read “in vivo” for “in vitro”. Format: functional. The gist of the method: as §2
Test [7] is filed under the species Rattus norvegicus. The test can be described thus: Relative activity in rats based on acetylsalicylic acid. Type of test: functional.
The species named for test [8] is Homo sapiens. The test can be described thus: In vitro inhibition of collagen-induced human platelet aggregation. Type of test: functional, organism-based. The settings on record: Homo sapiens; read-out: EC50. In a few lines: as §1
Test [9] relates to Rattus norvegicus. The experiment in a line: In vivo hypotensive activity in anesthetized rats after intravenous administration.

Each structure is given as a SMILES string. ≈ marks a conversion by molar mass, not a printed value. Some results are limits rather than exact numbers.

With `CC1CC(=O)NN=C1c1ccc(NC(=O)C(C)(C)CBr)cc1` (centres undefined), the half-maximal effective concentration (EC50) in the test filed under Homo sapiens [1] came out at 0.5 µg/mL (≈ 1.37 µM). Also, the Relative activity in the test listed under Homo sapiens [2] turned out to be 1123; in the test with Rattus norvegicus [6], 0.99; in the test filed under Rattus norvegicus [7], 66.6. For the same molecule, the ED20 in the test on Rattus norvegicus [3] came out at 0.34 mg/kg. Moreover, the ED33 with Rattus norvegicus [4] amounted to 3.5 mg/kg. The Ratio in [5] came to 8.
`CCC(Cl)C(=O)Nc1ccc(C2=NNC(=O)CC2C)cc1` (centres undefined): the figures for the EC50 in the test filed under Homo sapiens [1] and in the test listed under Homo sapiens [8] were 0.035 µg/mL (≈ 0.114 µM) and 0.069 µg/mL (≈ 0.224 µM), respectively. Also, the Relative activity in the test filed under Homo sapiens [2] is recorded as 7159; in the test on Rattus norvegicus [6] it was 0.52; in the test filed under Rattus norvegicus [7], 353. In the test on Rattus norvegicus [3], this molecule registered an ED20 of 0.65 mg/kg. Further, the ED33 in the test with Rattus norvegicus [4] amounted to 0.66 mg/kg. Besides, the Ratio in [5] came to 9.6.
As for `CC(Cl)C(=O)Nc1ccc(C2=NNC(=O)CC2C)cc1` (centres undefined) [AMIPIZONE], in the test filed under Homo sapiens [1], the EC50 stood at 0.099 µg/mL (≈ 0.337 µM). In addition, the Relative activity stood at 15936 in the test listed under Homo sapiens [2], 41.7 in the test with Rattus norvegicus [6] and 370 in the test listed under Rattus norvegicus [7]. The same molecule registered an ED20 with Rattus norvegicus [3] of 0.0081 mg/kg. This molecule returned an ED33 in the test on Rattus norvegicus [4] of 0.63 mg/kg. The Ratio in [5] amounted to 20.3.
As to `O=C1CCC(c2ccc(NC(=O)CCl)cc2)=NN1`, the concentration for a half-maximal effect (EC50) in the test filed under Homo sapiens [1] came out at 0.39 µg/mL (≈ 1.47 µM). Also, the results for the Relative activity in the test listed under Homo sapiens [2], in the test with Rattus norvegicus [6] and in the test listed under Rattus norvegicus [7] were 1976, 0.91 and 14.8, respectively. Further, the ED20 with Rattus norvegicus [3] was determined as 0.37 mg/kg. In the test on Rattus norvegicus [4], this molecule yielded an ED33 of 15.7 mg/kg. In [5], the Ratio is 62.8.
`CC(Cl)C(=O)Nc1ccc(C2=NNC(=O)CC2)cc1` (centres undefined): the EC50 in the test filed under Homo sapiens [1] came out at 0.45 µg/mL (≈ 1.61 µM); in the test listed under Homo sapiens [8], 0.28 µg/mL (≈ 1 µM). The Relative activity is 1764 in the test filed under Homo sapiens [2], 0.64 in the test on Rattus norvegicus [6] and 10.3 in the test filed under Rattus norvegicus [7]. In the test on Rattus norvegicus [3], the ED20 was determined as 0.53 mg/kg. Also, the ED33 in the test with Rattus norvegicus [4] is 22.6 mg/kg. For the same molecule, in [5], the Ratio was 82.7.
As to `CC1CC(=O)NN=C1c1ccc(NC(=O)C(C)(C)CCl)cc1` (centres undefined), the EC50 in the test filed under Homo sapiens [1] is 0.28 µg/mL (≈ 0.87 µM). Further, the Relative activity in the test filed under Homo sapiens [2] is reported as 1051; with Rattus norvegicus [6], 0.55; in the test listed under Rattus norvegicus [7] it was 46.6. This molecule also returned an ED20 in the test with Rattus norvegicus [3] of 0.61 mg/kg. This molecule also came in with an ED33 with Rattus norvegicus [4] of 5 mg/kg. Moreover, the Ratio in test [5] was 10.6.
As to `CCCCC[C@H](O)/C=C/[C@@H]1[C@H]2C/C(=C/CCCC(=O)O)O[C@H]2C[C@H]1O` [EPOPROSTENOL], the EC50 in the test filed under Homo sapiens [1] was 0.0174 µg/mL (≈ 0.0494 µM); in the test filed under Homo sapiens [8] it was 0.00165 µg/mL (≈ 0.00468 µM). Besides, the Relative activity in the test filed under Homo sapiens [2] was found to be 299394. This molecule gave an ED20 in the test on Rattus norvegicus [9] of 0.00067 mg/kg.
As for `O=C1CCC(c2ccc(NC(=O)CCCl)cc2)=NN1`, the figures for the EC50 in the test listed under Homo sapiens [1] and in the test listed under Homo sapiens [8] were 0.98 µg/mL (≈ 3.5 µM) and 0.9 µg/mL (≈ 3.22 µM), respectively. Further, the Relative activity in the test listed under Homo sapiens [2] is recorded as 549; in the test with Rattus norvegicus [6], less than 0.34; in the test listed under Rattus norvegicus [7], 5.6. Also, in the test with Rattus norvegicus [3], the ED20 was more than 1 mg/kg. The molecule also returned an ED33 with Rattus norvegicus [4] of 41.7 mg/kg. Further, the Ratio in [5] was 46.3.
As for `CCC(=O)Nc1ccc(C2=NNC(=O)CC2)cc1`, the EC50 came to 0.64 µg/mL (≈ 2.61 µM) in the test filed under Homo sapiens [1] and 0.74 µg/mL (≈ 3.02 µM) in the test filed under Homo sapiens [8]. Further, the Relative activity in the test filed under Homo sapiens [2] turned out to be 668; in the test on Rattus norvegicus [6] it was 5.63; in the test filed under Rattus norvegicus [7], 5.6. The molecule also registered an ED20 in the test on Rattus norvegicus [3] of 0.06 mg/kg. Also, the ED33 in the test with Rattus norvegicus [4] stood at 41.6 mg/kg. Also, the Ratio in test [5] was 56.3.

What is called EC50 is the concentration at which the effect is half-maximal.
